This is an account of results in PubChem BioAssay.

Experiment [1] is described as follows: OD615 S. cerevisiae growth inhibition, permissive medium, pilot counter-assay, permissive growth control for S. cerevisiae lifespan shortening project (AID 705;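 active = growth inhibition above 25% in both replicates, a cutoff set 3 SD above the mean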). The settings on record: OD615, 24 h, at 10 µM, active compounds read high. In outline: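 Material: engineered DeaD yeast; compound dosing: one dose 10 µM, DMSO 0.25% final; measure: yeast growth inhibition indicated by reduced 24 h OD615; detection: OD615 turbidity read; incubation: cells pre-grown 4 h, then 24 h compound exposure, 30 °C humidified; medium: permissive synthetic complete medium with raffinose and galactose carbon sources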

Experiment [2] can be described thus: Restrictive medium S. cerevisiae growth inhibition, OD615, pilot screen of yeast lifespan reduction project, restrictive growth control (AID 706;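 active = growth inhibition above a set limit, 3 SD over mean compound inhibition, in both replicates, cut at about 43% in these data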;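 also: modified DeaD lifespan yeast strain shifted to restrictive glucose medium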). The settings on record: OD615, 48 h, at 10 µM, active compounds read high. The gist of the method: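 material = engineered S. cerevisiae DeaD strain | medium = glucose-based CSMM-D restrictive medium | times = 4 h pre-incubation, 48 h exposure at 30 °C | technique = OD615 absorbance reading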

Experiment [3] can be described thus: viability gain of MRP-1-high H69AR cells under doxorubicin, pilot screen, MRP-1 activator project, CellTiter-Glo, duplicate (AID 807).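 Also: compound pretreatment 18-22 h then 72 h combined with doxorubicin; 0% = doxorubicin alone and 100% = vehicle without doxorubicin.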 The settings on record: H69AR viability with doxorubicin, CellTiter-Glo luminescence; at 10 µM; active compounds read high. A general note: Cellular ATP, detected with luciferase, serves as a proxy for viable cell number.
The nature of experiment [4]: growth suppression of beta-catenin knockout HCT116, pilot screen, human colon tumor cells (AID 823;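 active = cell viability at or below a set limit in both duplicate runs, the limit being the all-compound median minus 4 SD, cut at about 23% in these data, passing the limit was not always enough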;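 also: 0% = wells killed by 20 µM Hyamine and 100% = untreated DMSO cell wells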). The settings on record: CellTiter-Glo, 60 h, at 10 µM, active compounds read low.
Experiment [5] in a line: growth suppression of PTEN-deleted HCT116, pilot screen, cell-based, HCT116 clonal line, CellTiter-Glo (AID 824;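 active = viability at or below 27.92% in each of two runs, the all-compound median minus 4 SD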;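 also: 0% = 20 µM Hyamine control and 100% = vehicle cell control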). The settings on record: 60 h, at 10 µM, active compounds read low.
Experiment [6] in a line: inhibitors of the yeast RAM network, pilot screen, dse1pr::URA3 reporter, 5-FOA selection (AID 869;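 active = inhibition over a set limit, the all-compound mean plus 3 SD, in both replicate runs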;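 also: 0% = DMSO wells with no growth and 100% = 10 µM 1-NA-PP1 with full growth; RAM network block rescues cells from 5-FOA so hits raise OD615 growth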). The settings on record: S. cerevisiae dse1pr::URA3 5-FOA growth, OD615, 2 d; at 10 µM; active compounds read high; strain carries analog-sensitive mutant Cbk1 kinase.
Experiment [7] can be described thus: RAM signaling pathway blockade in yeast – S. cerevisiae, Pdr1DBD-CYC8 efflux-inhibited sensitized strain, primary screen (AID 1298;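 active = RAM network inhibition above 8.4% in each of two replicates, 3 SD over the compound average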;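 also: 0% = DMSO untreated cells without growth and 100% = 10 µM 1-NA-PP1 full growth; higher means more yeast growth rescued from 5-FOA killing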). The settings on record: S. cerevisiae cbk1-as DSE1-URA3 strain, 5-FOA growth OD615, 2 d; at 50 µM; active compounds read high.

Values without a mark were called inactive. Results filed as inconclusive are left out. The source made the active and inactive calls.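 The calls were made as follows, unless noted: active = viability increase at or above a cutoff of the median across tested compounds plus 3 SD (cut at about 8.5% in these data, passing the limit was not always enough); inconclusive = some gains above the cutoff, reason not given; inactive = the rest.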

For `CC(=O)NC(O)C(=O)c1ccccc1` (stereo unspecified), the growth inhibition in experiment [1] is 5.71%; in experiment [2], 3.38%. The viability increase in experiment [3] is -2.24%. For the same compound, the viability is 97% in experiment [4] and 89.6% in experiment [5]. Moreover, the inhibition in experiment [6] was -0.095%. Also, in experiment [7], the RAM network inhibition was 3.35%.
Take `CCCOc1ccc2ccccc2c1/C=N/n1c(C)nnc1-n1nc(C)cc1C`: the results for the growth inhibition in experiment [1] and in experiment [2] were -5.19% and 1.04%, respectively. In experiment [3], the viability increase was -4.98%. Besides, the viability is 18.6% (active) in experiment [4] and 19.6% (active) in experiment [5]. For the same compound, the inhibition in experiment [6] is -0.29%. Further, the RAM network inhibition in experiment [7] is -2.3%.
Turning to `COc1ccc(NC(=O)c2cc3ccccc3o2)cc1`, the growth inhibition in experiment [1] was -7.97%; in experiment [2], 10.6%. The viability increase in experiment [3] is -4.64%. In addition, the viability was 86.6% in experiment [4] and 75.8% in experiment [5]. Further, the inhibition in experiment [6] is 0.89%. Moreover, the RAM network inhibition in experiment [7] was -1.4%.
With `CC(CNC(=O)C1CCCCC1)NC(=O)C1CCCCC1` (stereo unspecified), the growth inhibition in experiment [1] was -7.69%; in experiment [2] it was -6.86%. Besides, in experiment [3], the viability increase was 0.64%. Moreover, the viability in experiment [4] is 89.6%; in experiment [5], 92.5%. Besides, in experiment [6], the inhibition was 0.08%. The RAM network inhibition in experiment [7] is 4%.
Consider `CCn1c(CNC(=O)c2cccc(C)c2)nc2ccccc21`, for which the growth inhibition in experiment [1] was -6.91%; in experiment [2] it was -5.74%. Further, in experiment [3], the viability increase is -0.3%. Moreover, the viability was 99.6% in experiment [4] and 97.2% in experiment [5]. For the same compound, the inhibition in experiment [6] is 2.5%. Also, in experiment [7], the RAM network inhibition is 5%.
For `CCOC(=O)C1CCN(S(=O)(=O)c2cccc3nonc23)CC1`, the growth inhibition was -5.04% in experiment [1] and -10.7% in experiment [2]. The viability increase in experiment [3] was 0.01%. For the same compound, the values for the viability in experiment [4] and in experiment [5] were 100% and 96.8%, respectively. Also, in experiment [6], the inhibition was 1.46%. Moreover, the RAM network inhibition in experiment [7] was -1.5%.
Regarding `CCc1ccc(NS(=O)(=O)c2cc(OC)ccc2OC)cc1`, the growth inhibition was -3.06% in experiment [1] and -9.52% in experiment [2]. Also, the viability increase in experiment [3] was -3.77%. In addition, the results for the viability in experiment [4] and in experiment [5] were 66.6% and 58.3%, respectively. For the same compound, the inhibition in experiment [6] is 0.68%. In experiment [7], the RAM network inhibition is 1.9%.
For the compound `O=C(Cn1cc2c(n1)CCCCC2)NCCN1CCOCC1`, the growth inhibition in experiment [1] was 7.15%; in experiment [2], 10.1%. In experiment [3], the viability increase was -0.25%. Moreover, the viability was 107% in experiment [4] and 97.3% in experiment [5]. Moreover, in experiment [6], the inhibition is 2%. For the same compound, the RAM network inhibition in experiment [7] was 2.18%.
With `CC1Cn2c(COc3ccccc3)nnc2S1` (stereo unspecified), the growth inhibition in experiment [1] was -8.31%; in experiment [2], 6.73%. In experiment [3], the viability increase was -0.25%. Further, the viability is 102% in experiment [4] and 94.1% in experiment [5]. In experiment [6], the inhibition was 0.645%. Further, in experiment [7], the RAM network inhibition is 4%.
Turning to `CCCc1cc(=O)oc2cc(OCC(=O)N(C)C)c(Cl)cc12`, the growth inhibition in experiment [1] is -3.68%; in experiment [2], 6.56%. The viability increase in experiment [3] is -0.5%. Further, the viability in experiment [4] is 99.6%; in experiment [5] it was 93.9%. Further, the inhibition in experiment [6] is 1.73%. Moreover, the RAM network inhibition in experiment [7] is -1.29%.
In the case of `CCOC(=O)C1=C(C)NC(=O)NC1c1ccc(N(C)C)cc1` (stereo unspecified), the growth inhibition is -12.3% in experiment [1] and -5.65% in experiment [2]. For the same compound, the viability increase in experiment [3] is -2.7%. Moreover, the viability in experiment [4] was 96.9%; in experiment [5], 92.9%. Also, the inhibition in experiment [6] was 2.35%. The RAM network inhibition in experiment [7] is 5.85%.
Take `CC(C)C(NS(=O)(=O)c1ccc2c(c1)oc(=O)n2C)C(=O)N1CCN(c2ccccc2F)CC1` (stereo unspecified): the growth inhibition was -11% in experiment [1] and -9.9% in experiment [2]. Besides, the viability increase in experiment [3] is -4.04%. In addition, the viability in experiment [4] was 86.9%; in experiment [5], 83.1%. In addition, the inhibition in experiment [6] was 1.75%. The RAM network inhibition in experiment [7] is 4.04%.
On to `O=C(CCC1CC(=O)Nc2ccccc21)NCc1cccnc1` (stereo unspecified), for which the values for the growth inhibition in experiment [1] and in experiment [2] were -10.7% and -2.23%, respectively. Further, the viability increase in experiment [3] was -1.06%. Further, the viability in experiment [4] was 102%; in experiment [5] it was 90.5%. In experiment [6], the inhibition is 1.1%. In experiment [7], the RAM network inhibition was 12.5%.
For `CCOC(=O)C(C(=O)OCC)c1cc(Br)c2noc3c2c1C(=O)c1ccccc1-3`, the growth inhibition was -15.6% in experiment [1] and -3.25% in experiment [2]. For the same compound, the viability increase in experiment [3] is -8.25%. Also, the viability in experiment [4] is 1.06% (active); in experiment [5], 1.23% (active). In experiment [6], the inhibition is 1.65%. Moreover, the RAM network inhibition in experiment [7] is 1.87%.
As to `Cc1c(C(=O)Nc2ccc(F)cc2)oc2ccc(S(=O)(=O)N3CCCC3)cc12`, the growth inhibition in experiment [1] was -14.8%; in experiment [2], -6.18%. The viability increase in experiment [3] was -2.04%. The viability in experiment [4] is 101%; in experiment [5], 96%. The inhibition in experiment [6] is 3.88%. For the same compound, the RAM network inhibition in experiment [7] is 3%.
For `O=C(Nc1cc(=O)c2ccccc2o1)N1CCOCC1`, the growth inhibition in experiment [1] was 1.73%; in experiment [2], -7.41%. In addition, the viability increase in experiment [3] is -2.39%. Moreover, the viability in experiment [4] and in experiment [5] was 103% throughout. For the same compound, the inhibition in experiment [6] is 2.6%. In experiment [7], the RAM network inhibition is 1.4%.
With `COc1ccc(C2C(C(=O)N3CCN(c4ccccc4)CC3)c3ccccc3C(=O)N2C)cc1` (stereo unspecified), the growth inhibition in experiment [1] is -13.4%; in experiment [2], -17.6%. For the same compound, in experiment [3], the viability increase was -4.08%. The results for the viability in experiment [4] and in experiment [5] were 69.6% and 74.9%, respectively. Moreover, the inhibition in experiment [6] was 2.13%. Besides, the RAM network inhibition in experiment [7] is 2.38%.
`Cc1ccc(C(=O)COC(=O)c2cnccn2)cc1`: the growth inhibition in experiment [1] is -15.1%; in experiment [2] it was -10.8%. In addition, in experiment [3], the viability increase is -1.61%. Besides, the viability in experiment [4] is 104%; in experiment [5], 97.8%. The inhibition in experiment [6] is 2.19%. For the same compound, the RAM network inhibition in experiment [7] was 1.61%.

The viability is a read-out of living cells in per cent, often relative to untreated cells. One may read the inhibition as the drop in the measured response relative to a control, in per cent.
